Test results as given in ChEMBL document CHEMBL1126197, “Orally active beta-lactam inhibitors of human leukocyte elastase-1. Activity of 3,3-diethyl-2-azetidinones” (J Med Chem, 1992).

Experiments:
[1] = target: T1, Neutrophil elastase (Homo sapiens) (UniProt P08246); test: elastase inhibitory activity, evaluated for second order rate constant (time-dependent inhibition)
T1 sequence (whole entry): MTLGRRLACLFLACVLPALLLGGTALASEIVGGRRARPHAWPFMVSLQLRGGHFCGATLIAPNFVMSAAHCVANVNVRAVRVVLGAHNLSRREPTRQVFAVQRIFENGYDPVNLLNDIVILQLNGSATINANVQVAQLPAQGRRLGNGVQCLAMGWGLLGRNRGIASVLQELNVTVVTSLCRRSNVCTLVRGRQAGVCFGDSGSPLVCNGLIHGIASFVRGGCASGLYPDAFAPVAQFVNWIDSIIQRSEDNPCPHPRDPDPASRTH
Summary of the method: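 HLE-catalyzed hydrolysis of MeO-Suc-Ala-Ala-Pro-Ala-pNA was followed while enzyme inactivation was monitored for 15 min. Second-order rate constants (kobs/I, M-1 s-1) were derived from this time-dependent inactivation.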

[2] = target: T1, Neutrophil elastase (Homo sapiens); test: Percent inhibition in elastase-induced lung haemorrhage, when the compound is dosed orally at 30 mg/kg 30 min before challenge by HLE (Human leukocyte elastase); assay type: functional, organism-based; design: dose 30 mg/kg
Summary of the method: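 Anesthetized hamsters received the compound orally 30 min before intratracheal instillation of 50 units HLE. After 3 h, hemoglobin in the lung lavage was measured spectrophotometrically. Percent inhibition of hemorrhage was calculated for the drug-treated group against the vehicle-only group.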

SMILES | second order rate constant kobs/[I] [1] | inhibition [2]
CCC1(CC)C(=O)N(C(=O)NCC2CCCCC2)C1Oc1ccc(C(=O)O)cc1 (configuration not stated) | 1400 M⁻¹ s⁻¹ | 0%
CCCCCCCCCNC(=O)N1C(=O)C(CC)(CC)C1Oc1ccc(C(=O)O)cc1 (configuration not stated) | 8300 M⁻¹ s⁻¹ | –
CCC1(CC)C(=O)N(C(=O)NCc2ccc(-c3ccccc3)cc2)C1Oc1ccc(CC(=O)O)cc1 (configuration not stated) | 29000 M⁻¹ s⁻¹ | 19%
CCC1(CC)C(=O)N(C(=O)NCCCc2ccccc2)C1Oc1ccc(C(=O)O)cc1 (configuration not stated) | 4500 M⁻¹ s⁻¹ | 12%
CCC1(CC)C(=O)N(C(=O)NCCCCOc2ccccc2)C1Oc1ccc(C(=O)O)cc1 (configuration not stated) | 3400 M⁻¹ s⁻¹ | 30%
CCC1(CC)C(=O)N(C(=O)NCCCOc2ccccc2)C1Oc1ccc(C(=O)O)cc1 (configuration not stated) | 3500 M⁻¹ s⁻¹ | 40%
CCC1(CC)C(=O)N(C(=O)NCc2ccc(C(C)=O)cc2)C1Oc1ccc(C(=O)O)cc1 (configuration not stated) | 5900 M⁻¹ s⁻¹ | 37%
CCC1(CC)C(=O)N(C(=O)NCc2ccc(OCc3ccccc3)cc2)C1Oc1ccc(C(=O)O)cc1 (configuration not stated) | 12000 M⁻¹ s⁻¹ | -9%
CCC1(CC)C(=O)N(C(=O)NCc2cccs2)C1Oc1ccc(C(=O)O)cc1 (configuration not stated) | 4900 M⁻¹ s⁻¹ | 52%
CCC1(CC)C(=O)N(C(=O)NCc2ccc(C(=O)O)cc2)C1Oc1ccc(C(=O)O)cc1 (configuration not stated) | 2200 M⁻¹ s⁻¹ | 25%
CCC1(CC)C(=O)N(C(=O)NCc2ccc(C(N)=O)cc2)C1Oc1ccc(C(=O)O)cc1 (configuration not stated) | 4300 M⁻¹ s⁻¹ | 10%
CCC1(CC)C(=O)N(C(=O)NCc2cccc3ccccc23)C1Oc1ccc(C(=O)O)cc1 (configuration not stated) | 8400 M⁻¹ s⁻¹ | –
CCC1(CC)C(=O)N(C(=O)NCc2ccccc2N)C1Oc1ccc(C(=O)O)cc1 (configuration not stated) | 1200 M⁻¹ s⁻¹ | 73%
CCC1(CC)C(=O)N(C(=O)NCc2ccc(C)cc2)C1Oc1ccc(CC(=O)O)cc1 (configuration not stated) | 4500 M⁻¹ s⁻¹ | 72%
CCC1(CC)C(=O)N(C(=O)NCc2ccccc2O)C1Oc1ccc(C(=O)O)cc1 (configuration not stated) | 1500 M⁻¹ s⁻¹ | -2%
CCC1(CC)C(=O)N(C(=O)NCCCCCc2ccccc2)C1Oc1ccc(C(=O)O)cc1 (configuration not stated) | 4800 M⁻¹ s⁻¹ | 15%
CCC1(CC)C(=O)N(C(=O)NCCC(=O)c2ccccc2)C1Oc1ccc(C(=O)O)cc1 (configuration not stated) | 2100 M⁻¹ s⁻¹ | 8%
CCC1(CC)C(=O)N(C(=O)NCc2ccc([N+](=O)[O-])cc2)C1Oc1ccc(C(=O)O)cc1 (configuration not stated) | 5100 M⁻¹ s⁻¹ | 22%
CCCCNC(=O)N1C(=O)C(CC)(CC)C1Oc1ccc(C(=O)O)cc1 (configuration not stated) | 800 M⁻¹ s⁻¹ | 45%
CCC1(CC)C(=O)N(C(=O)NCCCCc2ccccc2)C1Oc1ccc(C(=O)O)cc1 (configuration not stated) | 9200 M⁻¹ s⁻¹ | 35%
CCC1(CC)C(=O)N(C(=O)NCc2ccc(-c3ccccc3)cc2)C1Oc1ccc(C(=O)O)cc1 (configuration not stated) | 23200 M⁻¹ s⁻¹ | 24%
CCC1(CC)C(=O)N(C(=O)NCc2ccccc2)C1Oc1ccc(CC(=O)O)cc1 (configuration not stated) | 3200 M⁻¹ s⁻¹ | 71%
CCN(Cc1ccccc1)C(=O)N1C(=O)C(CC)(CC)C1Oc1ccc(C(=O)O)cc1 (configuration not stated) | 2300 M⁻¹ s⁻¹ | 34%
CCC1(CC)C(=O)N(C(=O)NCCCC(=O)c2ccccc2)C1Oc1ccc(C(=O)O)cc1 (configuration not stated) | 2000 M⁻¹ s⁻¹ | 0%
CCC1(CC)C(=O)N(C(=O)NCc2ccc3ccccc3c2)C1Oc1ccc(C(=O)O)cc1 (configuration not stated) | 21300 M⁻¹ s⁻¹ | 37%
CCC1(CC)C(=O)N(C(=O)NCCCC(O)c2ccccc2)C1Oc1ccc(C(=O)O)cc1 (configuration not stated) | 5100 M⁻¹ s⁻¹ | –
CCC1(CC)C(=O)N(C(=O)NCCCCCCc2ccccc2)C1Oc1ccc(C(=O)O)cc1 (configuration not stated) | 5000 M⁻¹ s⁻¹ | 14%
CCC1(CC)C(=O)N(C(=O)NCCc2ccccc2)C1Oc1ccc(C(=O)O)cc1 (configuration not stated) | 1300 M⁻¹ s⁻¹ | 33%

Results, then the compound that gave them:

second order rate constant kobs/[I] [1] | inhibition [2] | SMILES
1800 M⁻¹ s⁻¹ | 2% | CCC1(CC)C(=O)N(C(=O)NCc2ccc(N)cc2)C1Oc1ccc(C(=O)O)cc1 (configuration not stated)
700 M⁻¹ s⁻¹ | 33% | CCC1(CC)C(=O)N(C(=O)NCc2ccccc2C)C1Oc1ccc(C(=O)O)cc1 (configuration not stated)
10000 M⁻¹ s⁻¹ | 25% | CCC1(CC)C(=O)N(C(=O)NCc2ccc(N(C)C)cc2)C1Oc1ccc(C(=O)O)cc1 (configuration not stated)
3000 M⁻¹ s⁻¹ | – | CCC1(CC)C(=O)N(C(=O)NCc2ccc(O)cc2)C1Oc1ccc(C(=O)O)cc1 (configuration not stated)
13100 M⁻¹ s⁻¹ | 64% | CCC1(CC)C(=O)N(C(=O)NCc2ccc(OC)c(C)c2)C1Oc1ccc(C(=O)O)cc1 (configuration not stated)
1500 M⁻¹ s⁻¹ | 56% | CCC1(CC)C(=O)N(C(=O)NCc2ccccc2)C1Oc1ccc(C(=O)O)cc1 (configuration not stated)
8200 M⁻¹ s⁻¹ | 46% | CCc1ccc(CNC(=O)N2C(=O)C(CC)(CC)C2Oc2ccc(C(=O)O)cc2)cc1 (configuration not stated)
1500 M⁻¹ s⁻¹ | 45% | CCC1(CC)C(=O)N(C(=O)NCc2ccc(C)cc2C)C1Oc1ccc(C(=O)O)cc1 (configuration not stated)
5200 M⁻¹ s⁻¹ | 58% | CCC1(CC)C(=O)N(C(=O)NCc2ccco2)C1Oc1ccc(C(=O)O)cc1 (configuration not stated)
21000 M⁻¹ s⁻¹ | 52% | CCC1(CC)C(=O)N(C(=O)NCc2ccc(C)c(C)c2)C1Oc1ccc(C(=O)O)cc1 (configuration not stated)
14700 M⁻¹ s⁻¹ | 69% | CCC1(CC)C(=O)N(C(=O)NCc2cc(C)cc(C)c2)C1Oc1ccc(C(=O)O)cc1 (configuration not stated)
3400 M⁻¹ s⁻¹ | 29% | CCC1(CC)C(=O)N(C(=O)NCc2ccc(Cl)cc2)C1Oc1ccc(C(=O)O)cc1 (configuration not stated)
7000 M⁻¹ s⁻¹ | 47% | CCC1(CC)C(=O)N(C(=O)NCc2cccc(C)c2)C1Oc1ccc(C(=O)O)cc1 (configuration not stated)
2300 M⁻¹ s⁻¹ | 4% | CCC1(CC)C(=O)N(C(=O)NCc2ccc(F)cc2)C1Oc1ccc(C(=O)O)cc1 (configuration not stated)
1300 M⁻¹ s⁻¹ | 53% | CCC1(CC)C(=O)N(C(=O)NCc2ccsc2)C1Oc1ccc(C(=O)O)cc1 (configuration not stated)
6500 M⁻¹ s⁻¹ | 76% | CCC1(CC)C(=O)N(C(=O)NCc2ccc(C)c(OC)c2)C1Oc1ccc(C(=O)O)cc1 (configuration not stated)
9400 M⁻¹ s⁻¹ | 28% | CCC1(CC)C(=O)N(C(=O)NCc2ccc(SC)cc2)C1Oc1ccc(C(=O)O)cc1 (configuration not stated)
4000 M⁻¹ s⁻¹ | 86% | CCC1(CC)C(=O)N(C(=O)NCc2ccc(C)cc2)C1Oc1ccc(C(=O)O)cc1 (configuration not stated)
5200 M⁻¹ s⁻¹ | 60% | CCC1(CC)C(=O)N(C(=O)NCc2ccc(OC)cc2)C1Oc1ccc(C(=O)O)cc1 (configuration not stated)
5000 M⁻¹ s⁻¹ | 10% | CCC1(CC)C(=O)N(C(=O)NCc2ccc3c(c2)OCO3)C1Oc1ccc(C(=O)O)cc1 (configuration not stated)
